Data from ChEMBL document CHEMBL4346672, “Antimicrobial and KPC/AmpC inhibitory activity of functionalized benzosiloxaboroles” (Eur J Med Chem, 2019).
In brackets after ≈: the same amount, converted by molar mass. Activity calls are given as the source filed them. No cut-off for these calls is given here.

Assays:
Escherichia coli [1] = experiment: Antibacterial activity against Escherichia coli ATCC 25922 assessed as diameter of zone inhibition measured after 18 hrs by CLSI disc diffusion method; format: functional
In short: (§1)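 Disc diffusion on Mueller-Hinton II agar. Compounds dissolved in DMSO. Strains stored at -80 °C and subcultured twice on tryptic soy agar before testing. Inhibition zones read after 35 °C, 18 h.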

Burkholderia cepacia [2] = experiment: Antibacterial activity against Burkholderia cepacia ATCC 25416 measured after 18 hrs by CLSI broth dilution method; format: functional; details: ATCC 25416, 18 h
In short: (§2)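 Broth MIC in Mueller-Hinton II broth following CLSI, compounds dissolved in DMSO. Strains subcultured twice on tryptic soy agar before testing. Growth read after 35 °C, 18 h.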

[3] = Dissociation constant, pKa1 of compound in 0.1 M NaOH by potentiometric analysis; format: physicochemical
Saccharomyces cerevisiae [4] = experiment: Antifungal activity against Saccharomyces cerevisiae ATCC 9763 assessed as decrease in fungal cell growth at 0.78 to 12.5 mg/L incubated for 24 hrs by CLSI broth dilution method; format: functional; details: ATCC 9763, 24 h
In short: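 Yeast strain subcultured on Sabouraud dextrose agar for 24–48 h at 30 °C before testing. Compounds dissolved in DMSO.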

Enterobacter cloacae [5] = experiment: Antibacterial activity against Enterobacter cloacae DSM 6234 assessed as fold reduction of MIC in presence of efflux pump inhibitor PAbetaN incubated for 18 hrs by broth microdilution method; format: functional
In short: (§3)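 MICs determined with and without PAβN at 50 mg/L in Mueller-Hinton broth containing 1 mM MgSO₄. 2-fold serial dilutions per CLSI. Fold change taken from the paired MICs after 35 °C, 18 h.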

Candida albicans [6] = experiment: Antifungal activity against Candida albicans ATCC 90028 assessed as decrease in fungal cell growth at 0.78 to 12.5 mg/L incubated for 24 hrs by CLSI broth dilution method; format: functional; details: ATCC 90028, 24 h
In short: (§4)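 Yeast broth dilution in RPMI 1640 with 2% glucose, compounds in DMSO. Yeasts pre-grown on Sabouraud dextrose agar. Growth read after 35 °C, 24 h.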

Enterococcus faecium = experiment: Antibacterial activity against Enterococcus faecium ATCC 6057 measured after 18 hrs by CLSI broth dilution method; format: functional; details: ATCC 6057, 18 h; in short: as §2
Staphylococcus aureus [7] = experiment: Antibacterial activity against Staphylococcus aureus ATCC 6538P measured after 18 hrs by CLSI broth dilution method; format: functional; in short: as §2
[8] = test system: Meyerozyma guilliermondii; experiment: Antifungal activity against Candida guilliermondii IBA 155 assessed as decrease in fungal cell growth at 0.78 to 12.5 mg/L incubated for 24 hrs by CLSI broth dilution method; format: functional; details: IBA 155, 24 h; in short: as §4
Enterococcus faecalis = experiment: Antibacterial activity against Enterococcus faecalis ATCC 29212 measured after 18 hrs by CLSI broth dilution method; format: functional; details: ATCC 29212, 18 h; in short: as §2
Klebsiella pneumoniae = experiment: Antibacterial activity against Klebsiella pneumoniae ATCC 13883 measured after 18 hrs by CLSI broth dilution method; format: functional; details: ATCC 13883, 18 h; in short: as §2
Enterobacter cloacae [9] = experiment: Antibacterial activity against Enterobacter cloacae DSM 6234 measured after 18 hrs by CLSI broth dilution method; format: functional; details: DSM 6234, 18 h; in short: as §2
Proteus mirabilis = experiment: Antibacterial activity against Proteus mirabilis ATCC 12453 measured after 18 hrs by CLSI broth dilution method; format: functional; details: ATCC 12453, 18 h; in short: as §2
Staphylococcus aureus [10] = experiment: Antibacterial activity against Staphylococcus aureus ATCC 6538P assessed as diameter of zone inhibition measured after 18 hrs by CLSI disc diffusion method; format: functional; in short: as §1
Bacillus subtilis = experiment: Antibacterial activity against Bacillus subtilis ATCC 6633 assessed as diameter of zone inhibition measured after 18 hrs by CLSI disc diffusion method; format: functional; in short: as §1
Escherichia coli [11] = experiment: Antibacterial activity against Escherichia coli ATCC 25922 measured after 18 hrs by CLSI broth dilution method; format: functional; details: ATCC 25922, 18 h; in short: as §2
Pseudomonas aeruginosa [12] = experiment: Antibacterial activity against Pseudomonas aeruginosa ATCC 27853 measured after 18 hrs by CLSI broth dilution method; format: functional; details: ATCC 27853, 18 h; in short: as §2
Burkholderia cepacia [13] = experiment: Antibacterial activity against Burkholderia cepacia ATCC 25416 assessed as diameter of zone inhibition measured after 18 hrs by CLSI disc diffusion method; format: functional; in short: as §1
Enterobacter cloacae [14] = experiment: Antibacterial activity against Enterobacter cloacae DSM 6234 assessed as diameter of zone inhibition measured after 18 hrs by CLSI disc diffusion method; format: functional; in short: as §1
[15] = test system: Stenotrophomonas maltophilia; experiment: Antibacterial activity against Stenotrophomonas maltophilia ATCC 13637 assessed as diameter of zone inhibition measured after 18 hrs by CLSI disc diffusion method; format: functional; in short: as §1
Pseudomonas aeruginosa [16] = experiment: Antibacterial activity against Pseudomonas aeruginosa ATCC 27853 assessed as diameter of zone inhibition measured after 18 hrs by CLSI disc diffusion method; format: functional, organism-based; in short: as §1
Candida albicans [17] = experiment: Antifungal activity against Candida albicans ATCC 90028 assessed as diameter of zone inhibition incubated for 24 hrs by CLSI disc diffusion method; format: functional
In short: (§5)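 Yeast disc diffusion on Mueller-Hinton agar supplemented with 2% glucose and 0.5 mg/L methylene blue. Compounds in DMSO. Yeasts subcultured on Sabouraud dextrose agar before testing. Zones read after 35 °C, 24 h.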

Acinetobacter baumannii = experiment: Antibacterial activity against Acinetobacter baumannii ATCC 19606 assessed as diameter of zone inhibition measured after 18 hrs by CLSI disc diffusion method; format: functional; in short: as §1
[18] = test system: Stenotrophomonas maltophilia; experiment: Antibacterial activity against Stenotrophomonas maltophilia ATCC 13637 measured after 18 hrs by CLSI broth dilution method; format: functional; details: ATCC 13637, 18 h; in short: as §2
Saccharomyces cerevisiae [19] = experiment: Antifungal activity against Saccharomyces cerevisiae ATCC 9763 diameter of zone inhibition incubated for 24 hrs by CLSI disc diffusion method; format: functional
In short: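 Disc-diffusion run on Mueller-Hinton II agar with 2% glucose and 0.5 mg/L methylene blue, using compounds in DMSO. Yeast was precultured on Sabouraud dextrose agar (24–48 h, 30 °C). Zones read after 24 h at 35 °C.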

Escherichia coli [20] = experiment: Antibacterial activity against Escherichia coli ATCC 25922 assessed as fold reduction of MIC in presence of efflux pump inhibitor PAbetaN incubated for 18 hrs by CLSI broth microdilution method; format: functional; in short: as §3
Candida parapsilosis = experiment: Antifungal activity against Candida parapsilosis ATCC 22019 assessed as diameter of zone inhibition incubated for 24 hrs by CLSI disc diffusion method; format: functional; in short: as §5
[21] = test system: Stenotrophomonas maltophilia; experiment: Antibacterial activity against Stenotrophomonas maltophilia ATCC 13637 assessed as fold reduction of MIC in presence of efflux pump inhibitor PAbetaN incubated for 18 hrs by broth microdilution method; format: functional; in short: as §3
[22] = test system: Staphylococcus epidermidis; experiment: Antibacterial activity against Staphylococcus epidermidis ATCC 12228 assessed as diameter of zone inhibition measured after 18 hrs by CLSI disc diffusion method; format: functional; in short: as §1
[23] = test system: Staphylococcus epidermidis; experiment: Antibacterial activity against Staphylococcus epidermidis ATCC 12228 measured after 18 hrs by CLSI broth dilution method; format: functional; details: ATCC 12228, 18 h; in short: as §2
Serratia marcescens = experiment: Antibacterial activity against Serratia marcescens ATCC 13880 measured after 18 hrs by CLSI broth dilution method; format: functional; details: ATCC 13880, 18 h; in short: as §2
[24] = test system: Meyerozyma guilliermondii; experiment: Antifungal activity against Candida guilliermondii IBA 155 assessed as diameter of zone inhibition incubated for 24 hrs by CLSI disc diffusion method; format: functional; in short: as §5
Pichia kudriavzevii = experiment: Antifungal activity against Candida krusei ATCC 6258 assessed as diameter of zone inhibition incubated for 24 hrs by CLSI disc diffusion method; format: functional; in short: as §5

Compound | diameter of the inhibition zone (DIZ) (Escherichia coli [1]) | MIC (Burkholderia cepacia [2]) [µg/mL] | pKa [3] | MIC (Saccharomyces cerevisiae [4]) [µg/mL] | fold change (FC) (Enterobacter cloacae [5]) | MIC (Candida albicans [6]) [µg/mL] | MIC (Enterococcus faecium) [µg/mL] | MIC (Staphylococcus aureus [7]) [µg/mL] | MIC [8] [µg/mL] | MIC (Enterococcus faecalis) [µg/mL] | MIC (Klebsiella pneumoniae) [µg/mL] | MIC (Enterobacter cloacae [9]) [µg/mL] | MIC (Proteus mirabilis) [µg/mL] | diameter of the inhibition zone (DIZ) (Staphylococcus aureus [10]) [mm] | diameter of the inhibition zone (DIZ) (Bacillus subtilis) [mm] | MIC (Escherichia coli [11]) [µg/mL] | MIC (Pseudomonas aeruginosa [12]) [µg/mL] | diameter of the inhibition zone (DIZ) (Burkholderia cepacia [13]) | diameter of the inhibition zone (DIZ) (Enterobacter cloacae [14]) | diameter of the inhibition zone (DIZ) [15] | further results
C[Si]1(C)OB(O)c2ccc(F)cc21 | inactive | > 400 | 7.3 | 1.56 (≈ 7.97 µM) | 32 | 25 (≈ 128 µM) | 200 (≈ 1020 µM) | 50 (≈ 255 µM) | 25 (≈ 128 µM) | 200 (≈ 1020 µM) | > 400 | > 400 | > 400 | 29 | 14 | 400 (≈ 2040 µM) | > 400 | inactive | inactive | 12 mm | diameter of the inhibition zone (DIZ) (Pseudomonas aeruginosa [16]): inactive; diameter of the inhibition zone (DIZ) (Candida albicans [17]): 13 mm; diameter of the inhibition zone (DIZ) (Acinetobacter baumannii): inactive; MIC [18]: 200 µg/mL (≈ 1020 µM); diameter of the inhibition zone (DIZ) (Saccharomyces cerevisiae [19]): 46 mm; fold change (FC) (Escherichia coli [20]): 16; diameter of the inhibition zone (DIZ) (Candida parapsilosis): 11 mm; fold change (FC) [21]: 8; diameter of the inhibition zone (DIZ) [22]: 26 mm; MIC [23]: 50 µg/mL (≈ 255 µM); MIC (Serratia marcescens): > 400 µg/mL; diameter of the inhibition zone (DIZ) [24]: 15 mm; diameter of the inhibition zone (DIZ) (Pichia kudriavzevii): 11 mm
C[Si]1(C)OB(O)c2cc(F)c(CO)c(F)c21 | inactive | > 400 | 5.8 | 400 (≈ 1640 µM) | 8 | > 400 | > 400 | 200 (≈ 819 µM) | > 400 | > 400 | > 400 | > 400 | > 400 | 17 | 11 | > 400 | > 400 | inactive | inactive | inactive | diameter of the inhibition zone (DIZ) (Pseudomonas aeruginosa [16]): inactive; diameter of the inhibition zone (DIZ) (Candida albicans [17]): inactive; diameter of the inhibition zone (DIZ) (Acinetobacter baumannii): inactive; MIC [18]: 200 µg/mL (≈ 819 µM); diameter of the inhibition zone (DIZ) (Saccharomyces cerevisiae [19]): inactive; fold change (FC) (Escherichia coli [20]): 4; diameter of the inhibition zone (DIZ) (Candida parapsilosis): inactive; fold change (FC) [21]: 16; diameter of the inhibition zone (DIZ) [22]: 19 mm; MIC [23]: 200 µg/mL (≈ 819 µM); MIC (Serratia marcescens): > 400 µg/mL; diameter of the inhibition zone (DIZ) [24]: inactive; diameter of the inhibition zone (DIZ) (Pichia kudriavzevii): inactive
C[Si]1(C)OB(O)c2cccc(F)c21 | 17 mm | > 400 | 7.2 | 6.25 (≈ 31.9 µM) | 32 | 50 (≈ 255 µM) | 200 (≈ 1020 µM) | 50 (≈ 255 µM) | 12.5 (≈ 63.8 µM) | 200 (≈ 1020 µM) | > 400 | > 400 | 200 (≈ 1020 µM) | 25 | 28 | 400 (≈ 2040 µM) | > 400 | inactive | inactive | 11 mm | diameter of the inhibition zone (DIZ) (Pseudomonas aeruginosa [16]): inactive; diameter of the inhibition zone (DIZ) (Candida albicans [17]): 24 mm; diameter of the inhibition zone (DIZ) (Acinetobacter baumannii): 11 mm; MIC [18]: 200 µg/mL (≈ 1020 µM); diameter of the inhibition zone (DIZ) (Saccharomyces cerevisiae [19]): 45 mm; fold change (FC) (Escherichia coli [20]): 32; diameter of the inhibition zone (DIZ) (Candida parapsilosis): 20 mm; fold change (FC) [21]: 8; diameter of the inhibition zone (DIZ) [22]: 39 mm; MIC [23]: 25 µg/mL (≈ 128 µM); MIC (Serratia marcescens): > 400 µg/mL; diameter of the inhibition zone (DIZ) [24]: 30 mm; diameter of the inhibition zone (DIZ) (Pichia kudriavzevii): 18 mm
